# Reference: ChEMBL document CHEMBL1806410, “Design and synthesis of pyridine-substituted itraconazole analogues with improved antifungal activities, water solubility and bioavailability” (Bioorg Med Chem Lett, 2011)
# Experiments:
# Candida albicans [1] = assay: Antifungal activity against Candida albicans JLC 31374 by broth microdilution method; type: functional
# Method in brief: (§1)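 MICs were determined by broth microdilution following NCCLS guidelines (M38-P for filamentous fungi). The panel covered four yeast species and two Aspergillus species, with two strains per species. Itraconazole served as positive control.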
# Aspergillus flavus [2] = assay: Antifungal activity against Aspergillus flavus JLC 30784 by broth microdilution method; type: functional; method in brief: as §1
# Aspergillus flavus [3] = assay: Antifungal activity against Aspergillus flavus JLC 40437 by broth microdilution method; type: functional; method in brief: as §1
# Candida albicans [4] = assay: Antifungal activity against Candida albicans JLC 30364 by broth microdilution method; type: functional; method in brief: as §1
# Pichia kudriavzevii [5] = assay: Antifungal activity against Candida krusei JLC 30366 by broth microdilution method; type: functional; method in brief: as §1
# Pichia kudriavzevii [6] = assay: Antifungal activity against Candida krusei JLC 30386 by broth microdilution method; type: functional; method in brief: as §1
# Cryptococcus neoformans [7] = assay: Antifungal activity against Cryptococcus neoformans JLC 50122 by broth microdilution method; type: functional; method in brief: as §1
# Cryptococcus neoformans [8] = assay: Antifungal activity against Cryptococcus neoformans JLC 50123 by broth microdilution method; type: functional; method in brief: as §1
# Candida parapsilosis [9] = assay: Antifungal activity against Candida parapsilosis JLC 30365 by broth microdilution method; type: functional; conditions: Lodderomyces parapsilosis; method in brief: as §1
# Aspergillus fumigatus [10] = assay: Antifungal activity against Aspergillus fumigatus JLC 30883 by broth microdilution method; type: functional; method in brief: as §1
# Aspergillus fumigatus [11] = assay: Antifungal activity against Aspergillus fumigatus JLC 30506 by broth microdilution method; type: functional; method in brief: as §1
# Candida parapsilosis [12] = assay: Antifungal activity against Candida parapsilosis JLC 30275 by broth microdilution method; type: functional; conditions: Lodderomyces parapsilosis; method in brief: as §1
# [13] = Clearance in rat at 10 mg/kg, iv administered as single dose; type: ADME, organism-based; parameters: dose 10 mg/kg, route intravenous; conditions: in vivo
# Method in brief: (§2)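 Rats received a single dose of compound, either oral (10 mg/kg) or intravenous (10, 5 or 2.5 mg/kg). Plasma levels were followed, and the reported parameters were Cmax, Tmax, AUC0–t, half-life, clearance and bioavailability (F).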
# [14] = AUC (0 to t) in rat at 10 mg/kg, iv administered as single dose; type: ADME, organism-based; parameters: dose 10 mg/kg, route intravenous; conditions: plasma; method in brief: as §2
# [15] = Solubility of the compound in water at pH 1.2; type: physicochemical; conditions: water, read-out: solubility
# [16] = Cmax in rat at 10 mg/kg, po administered as single dose; type: ADME, organism-based; parameters: dose 10 mg/kg, route oral; conditions: in vivo; method in brief: as §2
# [17] = AUC (0 to t) in rat at 10 mg/kg, po administered as single dose; type: ADME, organism-based; parameters: dose 10 mg/kg, route oral; conditions: plasma; method in brief: as §2
# [18] = Half life in rat at 10 mg/kg, iv administered as single dose; type: ADME, organism-based; parameters: dose 10 mg/kg, route intravenous; conditions: in vivo; method in brief: as §2
# [19] = Oral bioavailability in rat at 10 mg/kg, administered as single dose; type: ADME, organism-based; conditions: in vivo; method in brief: as §2
# [20] = Solubility of the compound in water at pH 7.4; type: physicochemical; conditions: buffer, BLD = below limit of detection
# [21] = Half life in rat at 10 mg/kg, po administered as single dose; type: ADME, organism-based; parameters: dose 10 mg/kg, route oral; conditions: in vivo; method in brief: as §2
# [22] = Tmax in rat at 10 mg/kg, po administered as single dose; type: ADME, organism-based; parameters: dose 10 mg/kg, route oral; conditions: in vivo; method in brief: as §2
# [23] = AUC (0 to t) in rat at 5 mg/kg, iv administered as single dose; type: ADME, organism-based; parameters: dose 5 mg/kg, route intravenous; conditions: plasma; method in brief: as §2
# [24] = Half life in rat at 5 mg/kg, iv administered as single dose; type: ADME, organism-based; parameters: dose 5 mg/kg, route intravenous; conditions: in vivo; method in brief: as §2
# [25] = Clearance in rat at 5 mg/kg, iv administered as single dose; type: ADME, organism-based; parameters: dose 5 mg/kg, route intravenous; conditions: in vivo; method in brief: as §2
SMILES,MIC (Candida albicans [1]) [µg/mL],MIC (Aspergillus flavus [2]) [µg/mL],MIC (Aspergillus flavus [3]) [µg/mL],MIC (Candida albicans [4]) [µg/mL],MIC (Pichia kudriavzevii [5]) [µg/mL],MIC (Pichia kudriavzevii [6]) [µg/mL],MIC (Cryptococcus neoformans [7]) [µg/mL],MIC (Cryptococcus neoformans [8]) [µg/mL],MIC (Candida parapsilosis [9]) [µg/mL],MIC (Aspergillus fumigatus [10]) [µg/mL],MIC (Aspergillus fumigatus [11]) [µg/mL],MIC (Candida parapsilosis [12]) [µg/mL],further results
O=c1n(-c2ccc(N3CCN(c4ccc(OC[C@H]5CO[C@](Cn6cncn6)(c6ccc(F)cc6F)O5)cc4)CC3)nc2)cnn1CCCO,< 0.0625,0.25,0.25,< 0.0625,0.0625,0.0625,< 0.0625,< 0.0625,0.0625,1,1,0.0625,
CC(C)Cn1ncn(-c2ccc(N3CCN(c4ccc(OC[C@H]5CO[C@](Cn6cncn6)(c6ccc(F)cc6F)O5)cc4)CC3)nc2)c1=O,0.03,0.0625,0.0625,0.03,0.0625,0.0625,0.5,0.5,0.125,0.25,0.25,0.125,solubility [15]: 2330 µg/mL; AUC(0-t) [23]: 3710 ng·h/mL; Cmax [16]: 392 ng/mL; AUC(0-t) [17]: 1610 ng·h/mL; bioavailability [19]: 21.7%; half-life [24]: 85.8 min; clearance [25]: 23.5 mL/min/kg; half-life [21]: 131 min; Tmax [22]: 2 h
CC(C)(CO)Cn1ncn(-c2ccc(N3CCN(c4ccc(OC[C@H]5CO[C@](Cn6cncn6)(c6ccc(F)cc6F)O5)cc4)CC3)nc2)c1=O,0.0625,0.125,0.125,0.0625,0.25,0.25,0.125,0.125,0.5,0.125,0.125,0.5,
CC(CO)Cn1ncn(-c2ccc(N3CCN(c4ccc(OC[C@H]5CO[C@](Cn6cncn6)(c6ccc(F)cc6F)O5)cc4)CC3)nc2)c1=O (some centres undefined),0.0625,> 0.5,> 0.5,0.0625,0.125,0.125,0.0625,0.0625,2,> 32,> 32,,
CC(CO)n1ncn(-c2ccc(N3CCN(c4ccc(OC[C@H]5CO[C@](Cn6cncn6)(c6ccc(F)cc6F)O5)cc4)CC3)nc2)c1=O (some centres undefined),< 0.0625,0.25,0.25,< 0.0625,> 2,> 2,< 0.0625,< 0.0625,< 0.0625,1,1,< 0.0625,

# Now from value to compound, other results behind:
MIC (Candida albicans [1]) [µg/mL],MIC (Aspergillus flavus [2]) [µg/mL],MIC (Aspergillus flavus [3]) [µg/mL],MIC (Candida albicans [4]) [µg/mL],MIC (Pichia kudriavzevii [5]) [µg/mL],MIC (Pichia kudriavzevii [6]) [µg/mL],MIC (Cryptococcus neoformans [7]) [µg/mL],MIC (Cryptococcus neoformans [8]) [µg/mL],MIC (Candida parapsilosis [9]) [µg/mL],MIC (Aspergillus fumigatus [10]) [µg/mL],MIC (Aspergillus fumigatus [11]) [µg/mL],MIC (Candida parapsilosis [12]) [µg/mL],SMILES,further results
< 0.0038,0.25,0.25,< 0.0038,0.125,0.125,0.5,0.5,0.25,0.0625,0.0625,0.25,CCC(C)n1ncn(-c2ccc(N3CCN(c4ccc(OC[C@H]5CO[C@](Cn6cncn6)(c6ccc(F)cc6F)O5)cc4)CC3)nc2)c1=O (some centres undefined),
< 0.0038,0.25,0.25,< 0.0038,0.5,0.5,0.25,0.25,0.25,0.125,0.125,0.25,O=c1n(-c2ccc(N3CCN(c4ccc(OC[C@H]5CO[C@](Cn6cncn6)(c6ccc(F)cc6F)O5)cc4)CC3)nc2)cnn1Cc1ccccc1,
0.0075,0.125,0.125,0.0075,0.0625,0.0625,0.25,0.25,0.125,0.25,0.25,0.125,CC(C)n1ncn(-c2ccc(N3CCN(c4ccc(OC[C@H]5CO[C@](Cn6cncn6)(c6ccc(F)cc6F)O5)cc4)CC3)nc2)c1=O,clearance [13]: 21.2 mL/min/kg; AUC(0-t) [14]: 7730 ng·h/mL; solubility [15]: 1680 µg/mL; Cmax [16]: 712 ng/mL; AUC(0-t) [17]: 2710 ng·h/mL; half-life [18]: 251 min; bioavailability [19]: 35%; solubility [20]: BLD; half-life [21]: 75.6 min; Tmax [22]: 1.88 h
